ARNT TACC3 PPI = disruptors of human ARNT/TACC3 interaction; Q9Y6A5; inhibition, % at 9.99 µM; AlphaScreen His-ARNT PAS-B/GST-TACC3 binding, luminescence; TACC3 fragment carries E629A point mutation; AID 623870; 390,000 compounds, 0.66% hits;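 active = mean inhibition of replicates at least 50% and at least half of replicates each reaching 50%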;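 also: 0% = complete ARNT plus TACC3 wells and 100% = ARNT alone without TACC3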
HIF act = HIF pathway transcriptional activation; activation, % at 7.5 µM (by protocol); 300,000 compounds, 0.32% hits; U2OS HRE-luciferase reporter, luminescence; normalized: DMSO 0%, desferrioxamine 100%; AID 1910;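 active = mean activation of at least 10% of the iron chelator positive control signal, with at least half of replicates also reaching 10%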
AI-2 QS mod = Vibrio harveyi AI-2 quorum sensing modulation; Vibrio harveyi JMH597 AI-2 luminescence/OD600 ratio, 9 h; stronger effect = lower value; strain lacks LuxN and CqsS sensors; 0 = neutral-control median; activity change, % at 7.5 µM; 300,000 compounds, 0.4% hits; in the data active = activity change below about -75%, passing the limit was not always enough;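 also: luminescence divided by OD600 gain over 9 h not by final OD600 alone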
T cruzi inh = blocks replication of Trypanosoma cruzi. inhibition, % (concentration not given with the values). 300,000 compounds, 1.4% hits. T. cruzi beta-gal in NIH3T3, luminescence, 90 h. AID 1885;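 active = mean inhibition across valid replicates above about 55%, limit read from the data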;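 also: signal also drops with host cell toxicity which is not excluded here; 0% = plate median of DMSO wells and 100% = zero luminescence signal; higher percent means less beta-gal luminescence so fewer parasites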
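Material: NIH/3T3 host cells with β-galactosidase reporter T. cruzi; Input: 5,000 host fibroblasts per well; Medium: DMEM, 2% fetal bovine serum; Compound: 50 nL DMSO compound solution per well; Schedule: 3 h host attachment, then at least 90 h co-culture; Detection: luminescent β-galactosidase signal after 60 min lysis.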
Numbers without * were called inactive. Most compounds without a hit are left out; they make up all but 2% or so of the library.

What do the screens show for `CCN1/C(=C\C=C\C2=[N+](CC)c3ccccc3C2(C)C)C(C)(C)c2ccccc21`?
ARNT TACC3 PPI: -9; HIF act: -3; AI-2 QS mod: 49; T cruzi inh: 55*

How did O=C(O)[C@@H]1[C@@H](CO)[C@@H]2Cn3c(ccc(-c4cccnc4)c3=O)[C@H]1N2S(=O)(=O)c1ccccc1F do in these assays?
ARNT TACC3 PPI: -8

How did COC(=O)c1nc(-c2ccc3c(n2)C(=O)C(N)=C(OC)C3=O)c(N)c(-c2ccc(OC)c(OC)c2O)c1C do in these assays?
ARNT TACC3 PPI: 45*; HIF act: 4; AI-2 QS mod: 48; T cruzi inh: 50

What do the screens show for `COc1cc2c(cc1O)C[C@H]1NCCc3cc4c(c-2c31)OCO4`?
ARNT TACC3 PPI: 52*; HIF act: 1; AI-2 QS mod: 19; T cruzi inh: 21

How did O=c1[nH]c(=O)n(Cc2ccco2)c(O)c1C=NC1CC1 do in these assays?
ARNT TACC3 PPI: 29; HIF act: 0; AI-2 QS mod: 54; T cruzi inh: 5

What do the screens show for `COC(=O)[C@H]1[C@H](CO)[C@H]2Cn3c(ccc(-c4ccc(F)cc4)c3=O)[C@@H]1N2Cc1cccnc1`?
ARNT TACC3 PPI: -2

What do the screens show for `COc1cc(C=C2C(=O)NC(=O)NC2=O)ccc1OCc1ccc([N+](=O)[O-])cc1`?
ARNT TACC3 PPI: 1

What do the screens show for `c1ccc(-c2ccc(-c3n(-c4ccccn4)c4ccccc4[n+]3-c3ccccn3)cc2)cc1`?
ARNT TACC3 PPI: 5; HIF act: 0; AI-2 QS mod: 19; T cruzi inh: 60*

What do the screens show for `COc1cc(/C=C(/C)[N+](=O)[O-])ccc1OCc1ccccc1Cl`?
HIF act: -3; AI-2 QS mod: 27; T cruzi inh: 61*

How did O=c1[nH]c(=O)n(C2CCCCCC2)c(O)c1C=NC1CCN(Cc2ccccc2)CC1 do in these assays?
ARNT TACC3 PPI: 1; HIF act: 0; AI-2 QS mod: 3; T cruzi inh: 65*

Results for CN1CCN(c2ccc([N+](=O)[O-])c(N3CCCCC3)c2)CC1 ?
ARNT TACC3 PPI: -13; HIF act: 0; AI-2 QS mod: 18; T cruzi inh: 79*

What do the screens show for `COC(=O)C[C@@H]1CC[C@H]2NC[C@@H](O)COC[C@@H]2O1`?
ARNT TACC3 PPI: 15

How did COc1cc2c(cc1OC)-c1c3c(cc4c1[C@@H](C2)N(C)CC4)OCO3 do in these assays?
ARNT TACC3 PPI: 35*; HIF act: -1; AI-2 QS mod: 0; T cruzi inh: 29

Results for CCOC(=O)c1c(NC(=O)C(c2ccccc2)c2ccccc2)sc2c1C1CCN2CC1 ?
ARNT TACC3 PPI: 5; HIF act: 0; AI-2 QS mod: 24; T cruzi inh: 55*

How did C/C=C/c1ccc([C@@H]2[C@@H](CO)N3CCCCN(C(=O)Cc4ccncc4)C[C@H]23)cc1 do in these assays?
ARNT TACC3 PPI: 2

What do the screens show for `O=c1[nH]c(=O)n(Cc2ccco2)c(O)c1/C=N/N1CCCCC1`?
ARNT TACC3 PPI: active; HIF act: 1; AI-2 QS mod: 5; T cruzi inh: 20

How did COC(=O)C1C(O)C(C)C(O)C(C)/C=C\C=C(/C)C(=O)Nc2c(C)c(OC(C)=O)c3c(c2O)C(=O)C(C)=C2OCOC(=C23)/C(C)=C/C(C)(O)C(O)C(C)C1O (stereo unspecified) do in these assays?
ARNT TACC3 PPI: 9; HIF act: -2; AI-2 QS mod: -150*; T cruzi inh: -15

What do the screens show for `COC(=O)[C@@H]1[C@@H](CO)[C@@H]2Cn3c(ccc(C4=CCCC4)c3=O)[C@H]1N2S(=O)(=O)c1cn(C)cn1`?
ARNT TACC3 PPI: -4

How did O=[N+]([O-])c1ccc(N2CCNCC2)cc1N1CCCCCC1 do in these assays?
ARNT TACC3 PPI: 11; HIF act: 0; AI-2 QS mod: -5; T cruzi inh: 7

What do the screens show for `O=C(Cc1ccccn1)N1CCCCN2[C@@H](CO)[C@H](c3ccc(Br)cc3)[C@@H]2C1`?
ARNT TACC3 PPI: 5

How did CCCCn1c(N)c(C(=O)OCCOC)c2nc3ccccc3nc21 do in these assays?
HIF act: 0; T cruzi inh: 13

What do the screens show for `N#CC1=C(N)Oc2c(c(=O)sc3ccccc23)C1c1cccnc1` (stereo unspecified)?
ARNT TACC3 PPI: 10; HIF act: 2; AI-2 QS mod: 3; T cruzi inh: 77*

How did CCCCn1c(O)c(C(C)=NCc2cc(OC)cc(OC)c2)c(=O)[nH]c1=O do in these assays?
ARNT TACC3 PPI: 26*; HIF act: 0; AI-2 QS mod: 14; T cruzi inh: -13
